Series [1] is described as follows: Antiproliferative activity against human MCF7:5C cells assessed as reduction in cell viability incubated for 7 days by Hoechst 33258 dye based assay relative to control. Format: functional. As to conditions: 168 h. Summed up: (§1)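 Cells were seeded at 5000 per well; MCF7:WS8 had been estrogen-stripped for 2 days first. Compounds were serially diluted in DMSO, with 0.01% DMSO as vehicle. The medium was removed on day 5 (MCF7:WS8) or day 7 (MCF7:5C), and cells were lysed by freezing at −80 °C overnight. DNA was measured by Hoechst 33258 fluorescence. Maximum efficacy was normalized to vehicle (0%) and no cells (100%); at least three biological replicates.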

Series [2] in a line: Antiproliferative activity against human MCF7:WS8 cells assessed as reduction in cell viability incubated for 5 days by Hoechst 33258 dye based assay. It is filed as functional. As to conditions: MCF7:WS8, 120 h. Summed up: as §1
Series [3] is described as follows: Antiproliferative activity against human MCF7:WS8 cells assessed as reduction in cell viability incubated for 5 days by Hoechst 33258 dye based assay relative to control. As to conditions: MCF7:WS8, 120 h. It is filed as functional. The method, boiled down: as §1
The nature of series [4]: Plasma concentration in C57BL/6 mouse at 5 mg, sc measured after 0.5 hrs by LC/MS-MS analysis. It is filed as ADME, organism-based. Summed up: (§2)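 PK screen in female C57BL/6 mice (N = 3 per time point) given 5 mg s.c. single dose; mice perfused, plasma and brain collected postmortem at 0.5 and 2 h; analyte quantified by LC-MS/MS in MRM mode against standard curves prepared in the matching matrix with a common internal standard; mean and s.d. reported.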

Series [5] in a line: Plasma concentration in C57BL/6 mouse at 5 mg, sc measured after 2 hrs by LC/MS-MS analysis. It is filed as ADME, organism-based. The method, boiled down: as §2
The nature of series [6]: Drug concentration in C57BL/6 mouse brain at 5 mg, sc measured after 0.5 hrs by LC/MS-MS analysis. It is filed as ADME, organism-based. As to conditions: read-out: Drug uptake. Summed up: as §2
A short description of series [7]: Drug concentration in C57BL/6 mouse brain at 5 mg, sc measured after 2 hrs by LC/MS-MS analysis. Format: ADME, organism-based. The conditions noted are these: read-out: Drug uptake. The method, boiled down: as §2
A further series concerns Rattus norvegicus. The series is described as follows: Induction of uterotrophic activity in Sprague-Dawley rat assessed as increase in uterine weight at 2 mg/kg, sc administered for 3 days and measured after 24 hrs of last dosing by hematoxylin eosin staining based imaging analysis. It is filed as functional, organism-based. Summed up: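 Female Sprague Dawley rats, 12 days old, were housed with foster dams (6 per dam) and acclimated for one week. From day 19 they received 3 daily doses of 2 mg/kg s.c. in peanut oil. Animals were killed 24 h after the last dose, and uteri were excised, trimmed of fat and mesentery, and weighed. Half of each uterus was fixed in 4% paraformaldehyde, paraffin embedded and stained with H&E.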

Series [8] concerns MCF7:TAM1. The series is described as follows: Antitumor activity against human MCF7:TAM1 cells xenografted in athymic nude mouse assessed as tumor regression at 5 mg, sc measured after 4 weeks. Format: functional, organism-based. The method, boiled down:
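Ovariectomized athymic female nude mice, 4–6 weeks old, carrying MCF7:TAM1 tumours established in the mammary fat pad, with E2 supplied from 1.0 cm silastic capsules implanted s.c. Dosing was 5 mg/week s.c. in sesame oil. Tumour cross-sectional area was measured weekly with calipers as (length/2)×(width/2)×π, and mean area was plotted against time in weeks.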

For series [9], the species on record is Homo sapiens. The series is described as follows: Cytotoxicity against human MCF7:WS8 3D spheroid cells assessed as reduction in tumor spheroid size at 10 nM incubated for 14 days.
Series [10] deals with T47D. The series is described as follows: Cytotoxicity against human T47D 3D spheroid cells assessed as reduction in tumor cell viability at 10 nM incubated for 14 days by celltiter-glo 3D cell viability assay.
Series [11] is filed under the species Homo sapiens. The series is described as follows: Cytotoxicity against human MCF7:WS8 3D spheroid cells assessed as reduction in tumor cell viability at 10 nM incubated for 14 days by celltiter-glo 3D cell viability assay.
Series [12] has as its system MCF7:TAM1. The series is described as follows: Cytotoxicity against human MCF7:TAM1 3D spheroid cells assessed as reduction in tumor cell viability at 10 nM incubated for 14 days by celltiter-glo 3D cell viability assay.
Series [13] has as its system T47D. The series is described as follows: Cytotoxicity against human T47D 3D spheroid cells harboring Y537S mutant assessed as reduction in tumor cell viability at 10 nM incubated for 14 days by celltiter-glo 3D cell viability assay.
Series [14] concerns T47D. The series is described as follows: Cytotoxicity against human T47D 3D spheroid cells harboring D538G mutant assessed as reduction in tumor cell viability at 10 nM incubated for 14 days by celltiter-glo 3D cell viability assay.

Data on one compound can be found in ChEMBL document CHEMBL4354825, “Design and Synthesis of Basic Selective Estrogen Receptor Degraders for Endocrine Therapy Resistant Breast Cancer” (J Med Chem, 2019).

Each structure is given as a SMILES string. Activity calls are given as the source filed them. The calls are words filed in the database; no cut-off is given here.

Regarding `C[C@]12CC[C@@H]3c4ccc(O)cc4C[C@@H](CCCCCCCCC[S+]([O-])CCCC(F)(F)C(F)(F)F)[C@H]3[C@@H]1CC[C@@H]2O` (stereo not given in full) [FULVESTRANT], the Emax amounted to 48% in [1] and 66% in series [3]. The 50% inhibitory concentration (IC50) in series [2] is 0.603 nM. Moreover, the concentration at 0.5 h was 31.2 nM in series [4] and 0.7 nM in series [6]. The concentration at 2 h in [5] is 301 nM; in [7] it was 47.4 nM. For the same compound, the result with Rattus norvegicus was inactive. Moreover, the result with MCF7:TAM1 [8], in the series listed under Homo sapiens [9], with T47D [10], in the series listed under Homo sapiens [11], with MCF7:TAM1 [12] and with T47D [13] was Active. Besides, the outcome in the series on T47D [14] was Active.
